Results taken from ChEMBL document CHEMBL1221337, “The unsaturated acyclic nucleoside analogues bearing a sterically constrained (Z)-4'-benzamido-2'-butenyl moiety: Synthesis, X-ray crystal structure study, cytostatic and antiviral activity evaluations” (Bioorg Med Chem, 2010).
Active and inactive are the calls of the source. The calls are words filed in the database; no cut-off is given here.

What was measured:
Human alphaherpesvirus 2 = experiment: Antiviral activity against HSV2 G infected in HEL cells assessed as inhibition of virus-induced cytopathicity; assay type: functional, organism-based; conditions: strain G
Outline: (§1)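 Confluent cell monolayers in 96-well plates were inoculated with 100 CCID50 of virus. After 1 h adsorption, residual virus was removed. Cultures were then incubated with test compound at varying concentrations (200, 40, 8... µM). Viral cytopathicity was scored once it reached completion in untreated infected controls. Host cells: HEL for HSV-1 KOS and HSV-2 G; Vero for the Vero lines; HeLa for the HeLa lines.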

[1] = Cytotoxicity against human WI38 cells after 72 hrs by MTT assay; assay type: cell-based; conditions: WI-38, 72 h
Outline: (§2)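 Adherent cells were plated at 3000–6000 cells/well on day 0, according to doubling time. Compound was added as five 10-fold dilutions (1 × 10⁻⁸–1 × 10⁻⁴ M), with DMSO ≤0.1%, and incubated 72 h. Read-out was MTT absorbance converted to percentage growth versus untreated wells on the same plate. IC50 was obtained by linear regression between bracketing concentrations; the highest concentration was reported as ">" if not reached. Quadruplicates, three experiments.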

[2] = system: Vesicular stomatitis virus; experiment: Antiviral activity against Vesicular stomatitis virus infected in human HeLa cells assessed as inhibition of virus-induced cytopathicity; assay type: functional, organism-based
Outline: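 Confluent HeLa cultures were infected with 100 CCID50 of virus. Unadsorbed virus was removed after 1 h, and compound was added at serial concentrations (200, 40, 8…). Viral cytopathic effect was read when untreated virus-infected control wells reached full cytopathicity.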

Vaccinia virus = experiment: Antiviral activity against Vaccinia virus infected in HEL cells assessed as inhibition of virus-induced cytopathicity; assay type: functional, organism-based; conditions: Orthopoxvirus vaccinia
[3] = system: Mammalian orthoreovirus 1; experiment: Antiviral activity against Reovirus 1 infected in Vero cells assessed as inhibition of virus-induced cytopathicity; assay type: functional, organism-based; outline: as §1
Sindbis virus = experiment: Antiviral activity against Sindbis virus infected in Vero cells assessed as inhibition of virus-induced cytopathicity; assay type: functional, organism-based; outline: as §1
Coxsackievirus B4 [4] = experiment: Antiviral activity against Coxsackievirus B4 infected in Vero cells assessed as inhibition of virus-induced cytopathicity; assay type: functional, organism-based; outline: as §1
HeLa [5] = experiment: Cytotoxicity against human HeLa cells assessed as cell viability after 3 days by coulter counting; assay type: cell-based; conditions: 72 h
Influenza B virus = experiment: Antiviral activity against influenza B virus infected in MDCK cells assessed as inhibition of virus-induced cytopathicity; assay type: functional, organism-based
Outline: (§3)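 MDCK cells, nearly confluent in microtiter plates, were infected with 100 CCID50 per well. After 1 h adsorption, the inoculum was washed off. Cells were incubated with graded compound concentrations (200, 40, 8…). Cytopathicity was recorded at completion in untreated infected controls.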

Punta Toro virus = experiment: Antiviral activity against Punta Toro virus infected in Vero cells assessed as inhibition of virus-induced cytopathicity; assay type: functional, organism-based; outline: as §1
MIA PaCa-2 = experiment: Cytotoxicity against human MIAPaCa2 cells after 72 hrs by MTT assay; assay type: functional, cell-based; conditions: MIA PaCa-2, 72 h; outline: as §2
HEp-2 = experiment: Cytotoxicity against human Hep2 cells after 72 hrs by MTT assay; assay type: functional, cell-based; conditions: HEp-2, 72 h; outline: as §2
MCF7 = experiment: Cytotoxicity against human MCF7 cells after 72 hrs by MTT assay; assay type: functional, cell-based; conditions: MCF7, 72 h; outline: as §2
SW-620 = experiment: Cytotoxicity against human SW620 cells after 72 hrs by MTT assay; assay type: functional, cell-based; conditions: SW-620, 72 h; outline: as §2
Coxsackievirus B4 [6] = experiment: Antiviral activity against Coxsackievirus B4 infected in human HeLa cells assessed as inhibition of virus-induced cytopathicity; assay type: functional, organism-based; outline: as §1
Influenza A virus = experiment: Antiviral activity against influenza A virus H1N1; H3N2 infected in MDCK cells assessed as inhibition of virus-induced cytopathicity; assay type: functional, organism-based; outline: as §3
HeLa [7] = experiment: Cytotoxicity against human HeLa cells after 72 hrs by MTT assay; assay type: functional, cell-based; outline: as §2
MDCK = experiment: Cytotoxicity against MDCK cells assessed as cell viability after 3 days by coulter counting; assay type: cell-based, Canis lupus familiaris; conditions: dog, 72 h
Human alphaherpesvirus 1 = experiment: Antiviral activity against HSV1 KOS infected in HEL cells assessed as inhibition of virus-induced cytopathicity; assay type: functional, organism-based; outline: as §1
[8] = system: Vesicular stomatitis virus; experiment: Antiviral activity against Vesicular stomatitis virus infected in HEL cells assessed as inhibition of virus-induced cytopathicity; assay type: functional, organism-based
[9] = system: Respiratory syncytial virus; experiment: Antiviral activity against Respiratory syncytial virus infected in human HeLa cells assessed as inhibition of virus-induced cytopathicity; assay type: functional, organism-based; outline: as §1
Human respirovirus 3 = experiment: Antiviral activity against Parainfluenza 3 infected in Vero cells assessed as inhibition of virus-induced cytopathicity; assay type: functional, organism-based; outline: as §1
HEL = experiment: Cytotoxicity against HEL cells assessed as cell viability after 3 days by coulter counting; assay type: cell-based; conditions: human, 72 h
Outline: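 HEL cells were seeded at 5 × 10³ cells/well and allowed to proliferate 24 h. Medium with test compound at different concentrations was then added, and cells were incubated 3 days at 37 °C. Cell number was counted by Coulter counter. CC50 (50% reduction in cell number versus untreated controls) was read from plots of cell number (% of control) against concentration.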

Vero = experiment: Cytotoxicity against african green monkey Vero cells assessed as cell viability after 3 days by coulter counting; assay type: cell-based; conditions: chlorocebus sabaeus, 72 h
SK-BR-3 = experiment: Cytotoxicity against human SK-BR-3 cells after 72 hrs by MTT assay; assay type: functional, cell-based; conditions: SK-BR-3, 72 h; outline: as §2

| SMILES | inhibition (Human alphaherpesvirus 2) | IC50 [1] [µM] | inhibition [2] | inhibition (Vaccinia virus) | inhibition [3] | inhibition (Sindbis virus) | inhibition (Coxsackievirus B4 [4]) | Activity (HeLa [5]) | inhibition (Influenza B virus) | inhibition (Punta Toro virus) | IC50 (MIA PaCa-2) [µM] | IC50 (HEp-2) [µM] | IC50 (MCF7) [µM] | IC50 (SW-620) [µM] | inhibition (Coxsackievirus B4 [6]) | inhibition (Influenza A virus) | IC50 (HeLa [7]) [µM] | Activity (MDCK) | inhibition (Human alphaherpesvirus 1) | inhibition [8] | further results |
| --- | --- | --- | --- | --- | --- | --- | --- | --- | --- | --- | --- | --- | --- | --- | --- | --- | --- | --- | --- | --- | --- |
| Nc1nc(=O)n(C/C=C\CNC(=O)c2ccc(F)cc2)cc1F | inactive | > 100 | inactive | inactive | inactive | inactive | inactive | Non-toxic | inactive | inactive | > 100 | 32.1 | > 100 | > 100 | inactive | inactive | > 100 | Non-toxic | inactive | inactive | inhibition [9]: inactive; inhibition (Human respirovirus 3): inactive; Activity (HEL): Non-toxic; Activity (Vero): Non-toxic; IC50 (SK-BR-3): > 100 µM |
| O=C(NC/C=C\Cn1cc(F)c(=O)[nH]c1=O)c1ccccc1 | inactive | > 100 | inactive | inactive | inactive | inactive | inactive | Non-toxic | inactive | inactive | > 100 | 87.5 | > 100 | > 100 | inactive | inactive | > 100 | Non-toxic | inactive | inactive | inhibition [9]: inactive; inhibition (Human respirovirus 3): inactive; Activity (HEL): Non-toxic; Activity (Vero): Non-toxic; IC50 (SK-BR-3): > 100 µM |
| Nc1ccn(C/C=C\CNC(=O)c2ccc(F)cc2)c(=O)n1 | inactive | 4 | inactive | inactive | inactive | inactive | inactive | Non-toxic | inactive | inactive | > 100 | > 100 | > 100 | > 100 | inactive | inactive | > 100 | Non-toxic | inactive | inactive | inhibition [9]: inactive; inhibition (Human respirovirus 3): inactive; Activity (HEL): Non-toxic; Activity (Vero): Non-toxic; IC50 (SK-BR-3): > 100 µM |
